The list is not random: actives were taken first. Their share in the collection is about 3.2%.
Bim-Mcl-1: human Bim-Mcl-1 interaction inhibition; Bead-based flow cytometry, Bim peptide-Mcl-1 binding; AID 1009; inhibition, % at 10 µM; Q07820; hit rate 0.1% among 190,000; in the data active = inhibition above about 40%
14-3-3 Bad PPI: disrupts binding of bovine 14-3-3 zeta to phospho-Bad peptide | hit rate 0.71% among 220,000 | P63103 | inhibition, % at 21.7 µM | TR-FRET 14-3-3zeta/Dy647-pBad peptide displacement, 1 h;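 active = inhibition above about 70%, limit read from the data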
Mcl1-Noxa inh: Mcl-1/Noxa interaction inhibition; Q07820; TR-FRET Mcl-1/Noxa peptide binding, 2 h; inhibition, % at 21.7 µM; hit rate 1.5% among 220,000;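 active = compounds that cut the protein-peptide binding signal by more than 50% relative to plate controls in a single-dose test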;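 note: His-tagged Mcl-1 with rhodamine Noxa BH3 peptide and terbium anti-His antibody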
Calb biofilm kill: mixture kills Candida albicans biofilm cells. C. albicans biofilm persisters + clotrimazole, fluorescence viability; primary screen in compound mixtures of four per well. hit rate 0.02% among 120,000. inhibition, % at 7.6 µM;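 active = inhibition above 30.3% in the primary screen of four-compound pools, then above 30% when the compound was retested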;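 note: compounds exposed to preformed 24 h biofilms for 48 h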
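Assay system: C. albicans biofilms / Medium: RPMI/MOPS medium, pH 7.0 / Schedule: biofilm formation 24 h, compound exposure 48 h, 37 °C / Measured by: Alamar Blue fluorescence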
Mcl1 Bid PPI: Mcl-1/Bid interaction inhibition. Q07820. TR-FRET Mcl-1/Bid-Dy647 peptide binding, 1536-well. inhibition, % at 21.7 µM. hit rate 0.97% among 220,000. AID 1021;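 active = compounds that cut the binding signal by more than half at the single screening dose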;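 note: His-tagged Mcl-1 with europium anti-His antibody binding Bid BH3 peptide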
Hck-Nef inh: inhibitors of human Hck kinase activated by Nef. AID 463187. inhibition, % at 20 µM. Recombinant Hck-YEEI plus Nef, Z-Lyte FRET kinase assay. P08631. hit rate 0.68% among 220,000;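 active = Hck-Nef kinase inhibition above about 50%, limit read from the data; inactive = inhibition below that limit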
Target sequence (P08631 whole entry, looked up): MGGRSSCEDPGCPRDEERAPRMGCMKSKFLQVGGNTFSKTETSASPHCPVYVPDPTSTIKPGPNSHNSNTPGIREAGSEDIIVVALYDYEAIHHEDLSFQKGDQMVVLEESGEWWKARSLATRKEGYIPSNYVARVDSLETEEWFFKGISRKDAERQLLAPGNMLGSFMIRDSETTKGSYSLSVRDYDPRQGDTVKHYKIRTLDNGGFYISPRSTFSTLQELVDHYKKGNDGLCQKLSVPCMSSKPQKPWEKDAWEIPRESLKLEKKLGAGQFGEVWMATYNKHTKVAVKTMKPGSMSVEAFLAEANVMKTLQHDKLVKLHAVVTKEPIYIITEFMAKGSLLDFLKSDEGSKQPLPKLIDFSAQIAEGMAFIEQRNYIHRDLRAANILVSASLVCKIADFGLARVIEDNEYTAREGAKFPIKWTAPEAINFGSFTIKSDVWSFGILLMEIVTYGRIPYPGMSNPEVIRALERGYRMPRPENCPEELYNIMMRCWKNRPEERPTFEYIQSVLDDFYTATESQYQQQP
Numbers stand for hits; - = inactive; . = not tested or not shown; [ ] = remark or other dose.

SMILES	Bim-Mcl-1	14-3-3 Bad PPI	Mcl1-Noxa inh	Calb biofilm kill	Mcl1 Bid PPI	Hck-Nef inh
Cc1cccc(-c2cc(C(=O)Nc3ccc4c(c3)OCCO4)c3ccccc3n2)c1	-	-	-	.	-	-
NS(=O)(=O)c1ccc(-c2ccc(/C=C3\SC(=S)N(C4CCS(=O)(=O)C4)C3=O)o2)cc1 (stereo not drawn)	.	-	79	-	51	-
Cc1ccc(NC(=S)NC(=O)c2sc3ccccc3c2Cl)c(C(=O)O)c1	-	-	-	-	-	-
C/C=C\C=C/C(=O)Nc1cccc(C2=NOC3(C2)C[C@@H](C(N)=O)N(C(=O)c2ccccc2)C3)c1 (stereo partly drawn)	.	-	75	-	-	-
CC(C)c1nnc(SCC(=O)N2CCc3ccccc32)n1N	-	-	-	-	-	-
C/C=C/c1ccc(OCCCCOc2ccccc2F)c(OC)c1	-	-	-	-	-	-
CCOC(=O)c1c(C)oc2c1c(CN1CCN(C(=O)OCC)CC1)c(O)c1ccccc12	-	-	98	-	62	-
Nc1cccc(C(=O)OCC(=O)Nc2cccc3c2C(=O)c2ccccc2C3=O)c1	-	-	64	-	77	-
O=C(/C=C/c1cccc([N+](=O)[O-])c1)Nc1ccc(NC(=O)c2cccs2)cc1	-	-	58.5	-	80.9	-
CC(C)CCNC(=O)c1csc2c1CCCCC2	-	-	-	-	64.1	-
CC(=O)Nc1nonc1-c1nc2ccccc2n1CC1CC1	-	-	-	.	-	-
O=C(N/N=C/c1cccc([N+](=O)[O-])c1)c1ccc(Br)cc1	-	-	-	-	-	-
CCN(CC)c1ccc(NC(=O)C2CC3CCC2C3)cc1 (stereo not drawn)	-	-	67.0	.	-	-
COc1ccc(CNC(=O)C(OC(C)=O)c2ccccn2)cc1 (stereo not drawn)	-	-	-	.	-	-
O=C(/C=C/c1ccc(-c2ccccc2[N+](=O)[O-])o1)c1ccco1	-	-	66	-	-	-
COc1cccc(/C=C2\SC(=S)N(C(Cc3ccccc3)C(=O)O)C2=O)c1 (stereo not drawn)	-	-	-	-	-	-
COc1ccccc1NC(=O)N1CCCC1C(=O)Nc1nnc(C(C)C)s1 (stereo not drawn)	-	78[fluorescence artefact?]	-	.	-	-
CC(C)c1ccc(-n2c(-c3ccccc3)c[n+]3c2CCc2ccccc2-3)cc1	-	-	-	35	-	-
CCC(c1nnnn1Cc1ccc(F)cc1)N1CCN(C2CCCCC2)CC1 (stereo not drawn)	-	-	-	.	-	-
CN(C)c1ccc(/C=N/NC(=O)c2cccc(C(=O)N/N=C/c3ccc(N(C)C)cc3)n2)cc1	-	-	82.2	-	-	-
CCN(Cc1ccncc1)C(=O)c1ccc2c(c1)S(=O)(=O)c1ccccc1C2=O	-	-	-	-	-	-
CN(C)c1ccc(Nc2nc(-c3cccnc3)cs2)cc1	-	-	60.2	.	-	-
O=C1CCCC2=C1C(c1ccco1)Nc1ccc3ccccc3c12 (stereo not drawn)	-	72.5[fluorescence artefact?]	99.0	.	60.0	-
CCN1CCN(c2nc(-c3cccnc3)nc3ccccc23)CC1	-	-	65.6	.	-	-
c1cnc(SCCOc2ccc3c(c2)CCC3)nc1	-	-	-	.	-	-
SMILES	Bim-Mcl-1	14-3-3 Bad PPI	Mcl1-Noxa inh	Calb biofilm kill	Mcl1 Bid PPI	Hck-Nef inh
O=C(N/N=C/c1ccncc1)c1ccc(NC(=O)c2cccc(Cl)c2)cc1	-	-	-	-	-	-
Cn1c(-c2ccc3c(c2)OCO3)cnc1NCc1ccc(Cl)cc1	-	77	-	.	-	-
O=C(C(c1ccccc1)c1ccccc1)N1CCN(Cc2ccccn2)CC1	-	71	-	.	-	-
O=C(Nc1ccc(N2CCOCC2)cc1)Nc1ccc2nc(-c3ccco3)c(-c3ccco3)nc2c1	-	-	102	.	-	-
COc1ccc2nc(/C=N/NC(=O)CCNC(=O)OC(C)(C)C)ccc2c1	.	-	-	-	-	-
O=C(c1cccc(S(=O)(=O)N2CCc3ccccc3C2)c1)N1CCN(c2ccc(O)cc2)CC1	-	-	57	-	-	-
Cc1ccc2nc(=O)c(NNc3ccccc3)cnc2c1	-	-	-	-	-	94
CN(C)c1ccc(/C=N/NC(=O)c2ccccc2)cc1	-	-	-	-	-	-
Cc1ccc(-c2ccc(CCC(=O)O)n2NC(=O)c2cccs2)cc1	49	-	-	.	-	-
CN1CCN(Cc2c(O)ccc3cc(-c4ccccn4)c(=O)oc23)CC1	-	-	-	-	-	-
Cc1ccc(-c2c(C(=O)Nc3ccccc3C)c(C)[nH]c(=S)c2C#N)o1	-	-	-	-	-	56
CCC1C(=O)CC(c2ccco2)NC1c1ccco1 (stereo not drawn)	-	-	-	-	-	-
Nc1c2c(nc3ccc(Br)cc13)N(c1ccccc1)CC2	-	-	-	.	-	-
CC1CN(C(=O)c2cccc(C(=O)N3CC(C)OC(C)C3)c2)CC(C)O1 (stereo not drawn)	-	-	-	.	97.1	-
CSc1ccc(S(=O)(=O)NCCSC(C)(C)C)cc1	-	-	-	.	-	-
COc1ccc(NC(=O)C2=C(C)C(=O)OC23CCC(C)CC3)c(OC)c1 (stereo not drawn)	-	-	-	.	-	-
CC(=O)OCCCNc1cc(Sc2nc3ccccc3s2)c2nonc2c1[N+](=O)[O-]	-	-	63.8	.	-	-
CC(=O)/C=C1\SC(CC(=O)O)C(=O)N1c1ccccc1 (stereo not drawn)	-	-	-	.	-	-
O=C(c1ccco1)N1CCN(C(c2ccccc2Cl)c2nnnn2Cc2ccco2)CC1 (stereo not drawn)	-	79.2	-	.	-	-
Cc1ccc(NC(=O)CN2C(=O)N/C(=C/c3cccn3-c3ccc(C(=O)O)cc3)C2=O)cc1	-	-	102.1	-	-	-
NC(=O)Nc1ccc(Oc2c(F)c(F)c(F)c(F)c2F)cc1	-	-	-	.	-	-
O=C1c2ccccc2C(=O)C1c1nccc2ccccc12	-	-	57.5	.	-	-
Cc1ccc(C)c(N(CC(=O)NC2CCCC2)C(=O)c2cc3cc4cc(C)ccc4nc3s2)c1	-	-	-	.	-	-
CCc1nnc(NC(=O)c2ccncc2)s1	-	-	-	.	-	-
COc1cc(/C=C2\C(=O)NN(c3ccccc3)C2=O)cc([N+](=O)[O-])c1O	-	-	51	-	-	-
SMILES	Bim-Mcl-1	14-3-3 Bad PPI	Mcl1-Noxa inh	Calb biofilm kill	Mcl1 Bid PPI	Hck-Nef inh
N#Cc1c(-c2ccco2)c2c([nH]c1=S)CCCC2	-	-	59	.	-	.
CCOC(=O)CNC(=O)CNC(=O)c1nn(-c2ccc(OC)c(Cl)c2)c(=O)c2ccccc12	-	-	-	-	-	-
Cc1ccc(-c2nc3cc(NC(=O)C(C)C)ccc3o2)cc1	-	-	-	.	-	-
O=S(=O)(Nc1ccccc1)c1ccc(Oc2ncc(C(F)(F)F)cc2Cl)cc1	-	.	-	.	-	-
O=C(O)c1ccc(Nc2ncnc3scc(-c4ccccc4)c23)cc1	-	-	-	-	-	-
Cc1ccc(-c2nnc3ccc(SC(C)C(=O)O)nn23)cc1 (stereo not drawn)	-	-	77.6	.	-	-
CCOc1ccc(OCCN2CCCCC2)cc1	-	-	-	-	-	-
CCOC(=O)N1CCN(C(=O)c2ccc3c(=O)n(-c4ccc(OC)cc4OC)c(=S)[nH]c3c2)CC1	-	-	-	.	-	-
CCc1n[nH]c(=S)n1/N=C/c1cc(OC)cc([N+](=O)[O-])c1O	-	-	78	-	-	-
COc1ccc(NC(=O)NCCCN2CCC(Cc3ccccc3)CC2)cc1	.	-	52	-	-	-

Bioassay records deposited in PubChem by several laboratories.
